Measured values reported in article PMC4834512 (Innate Immunity, 2016).
Where “and” joins values, the source holds several entries; their conditions need not be identical. Identical values can stand only once.

Legend:
[1] = test system: LPS from E. coli; test: LPS inactivation by PMB in plasma, LAL test; type: biochemical, Escherichia coli; conditions: 5 ng/ml LPS from E. coli, fresh human heparinized plasma, 60 min 37℃
Method in brief: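 Fresh human heparinized plasma spiked with E. coli LPS (5 or 0.5 ng/ml) was incubated with test compound at 0, 10, 100, 250, 500 and 1000 ng/ml for 60 min at 37℃ in pyrogen-free glass vials. Endotoxin activity was read by kinetic chromogenic LAL test. ENC50 is the concentration reducing activity by 50% relative to LPS-spiked plasma without test compound.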

[2] = test system: plasma proteins; type: in vitro ADME, human
Method in brief: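 Fresh citrate-anticoagulated plasma from three donors was spiked with 1 µg/ml test compound. Aliquots were centrifuged (10,000 g, 20 min) through ultrafiltration membranes of 10, 30, 50 or 100 kDa MMCO, and filtrates were stored at −20℃. Drug in filtrates was measured by competitive ELISA (detection limit 1 ng/ml; samples diluted into 0–100 ng/ml range). Total protein was measured by automated analyser. The same filtration was run in 0.9% NaCl to check binding to the filter.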

[3] = test system: plasma proteins; conditions: assumed value from the literature; cited from earlier work

Substance: Polymyxin B [PMB]
- ENC50 (endotoxin neutralizing concentration) [1]: 381 ng/mL and < 400 ng/mL
- PMB % of + control in filtrate ([2]; 100 kDa MMCO, citrate plasma, 1 µg/ml PMB, ultrafiltration 10,000 g 20 min, ELISA, mean ± SD n = 3): 25 ± 13%
- PMB-content of filtrates compared with a PMB-solution without plasma ([2]; membranes with smaller pores than 100 kDa MMCO (10, 30, 50 kDa)): < 10%
- Plasma protein binding of PMB [3]: up to 90%
